Yeast growth inh: chemicals that inhibit yeast BB579 growth in restrictive medium (lifespan-shortening candidates) | AID 804 | hit rate 0.51% among 140,000 | S. cerevisiae BB579 growth, OD615, 48 h | inhibition, % at 10 µM;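 active means inhibition above a set limit, 3 SD over the mean compound inhibition, cut at about 44% in these data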
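Test system: Saccharomyces cerevisiae DeaD strain BB579, replicative lifespan model yeast | Buffer or medium: Restrictive CSMM-D medium | Doses: One dose, 10 µM compound with 0.25% DMSO | Incubation: 48 h exposure, 30 °C | Detection: Culture absorbance at 615 nm | Control set: Amphotericin B at 10 µg/mL as positive control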
WT yeast gro inh: growth inhibition of WT yeast, mitochondrial fusion screen; mitochondrial fusion phenotypic screen, WT strain; inhibition, % at 10 µM; hit rate 2.1% among 190,000; in the data active means inhibition above about 58%; tested in S. cerevisiae
Yeast life ext: extends the lifespan of yeast. hit rate 0.68% among 130,000. inhibition of the nicotinamide effect, % at 10 µM. S. cerevisiae growth with nicotinamide, OD615; deaD strain in restrictive glucose medium;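 active means inhibition above a set limit, placed 3 SD over the median of all compounds, cut at about 26% in these data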;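 further: 0% = nicotinamide-treated wells and 100% = cells grown without nicotinamide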
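Assay system: DeaD-strain S. cerevisiae. Medium: CSMM-D glucose medium, restrictive. Reagent: nicotinamide, 1.5 mM, co-present with compound. Compound: 10 µM single point, 0.25% DMSO. Schedule: culture preincubation 4 h, compound exposure 48 h, both 30 °C. Detection: absorbance at 615 nm.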
RAM network inh: inhibitors of the yeast RAM network; inhibition, % at 50 µM; S. cerevisiae dse1pr::URA3 reporter, 5-FOA growth OD615, 2 d; analog-sensitive cbk1-as2 kinase mutant strain; hit rate 1.8% among 190,000; AID 868;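 active means inhibition above a set limit, 3 SD over mean compound inhibition, cut at about 8.4% in these data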;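 further: 0% = DMSO-only wells with no growth and 100% = 10 µM 1-NA-PP1 full growth; inhibition rescues growth on 5-FOA so higher OD means more RAM inhibition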
* = called active by the depositor; nt = not tested or not shown. An excerpt weighted towards active compounds, which were near 4.3% of everything screened.

SMILES | Yeast growth inh | WT yeast gro inh | Yeast life ext | RAM network inh
O=C(C1=C[C@@H](C2CCCCC2)C[C@@H](OCc2ccc(CO)cc2)O1)N1CCN(Cc2ccc3c(c2)OCO3)CC1 | nt | 76* | nt | -1
CCOC(=O)CNS(=O)(=O)c1cc(-c2nn(C)c(=O)c3ccccc23)ccc1C | -47 | 70* | -24 | 1
C=C(C)CN(CC)C(=O)COc1ccc(S(=O)(=O)Nc2ccc(OC)cc2)cc1 | 3 | -10 | 108* | 4
Cc1ccc(C(=O)N/C(=C\c2ccc(-c3ccc(Br)cc3)o2)C(=O)NC2CCS(=O)(=O)C2)cc1 (centres undefined) | -38 | 2 | 2 | 4
CC[n+]1c(/C=C2\C=C(C)CC(C)(C)C2)sc2ccccc21 | -15 | 14 | 40* | 2
COc1ccccc1NC(=S)NCCC(c1ccccc1)c1ccccc1 | 22 | 71* | -3 | 9.8*
O=c1cc(O)c2c(=O)n(Cc3ccccc3)c3ccccc3c2o1 | nt | 19 | nt | 4
COc1ccc(Nc2nc(N/N=C/c3ccc(N(C)C)cc3)nc(C)c2[N+](=O)[O-])cc1 | -54 | -4 | 5 | 10.0*
COc1ccc(C(=O)C(CCCCC(CN(C)C)C(=O)c2ccc(OC)cc2)CN(C)C)cc1 (centres undefined) | -26 | -5 | -19 | 1
CCCCc1ccc(-c2nc(NC(=O)C3C4CCC(O4)C3C(=O)O)sc2C)cc1 (centres undefined) | -30 | 88* | -10 | 0
COc1cccc(NC(=O)C(=S)NC2CCCCC2)c1 | nt | 59* | nt | 2
Nc1c(Cl)ncnc1N/N=C/c1ccccn1 | 96* | 57 | -13 | 0
COc1ccc(S(=O)(=O)n2oc(=O)cc2-c2ccccc2)cc1 | 21 | -12 | 32 | 0
C[C@]12CC[C@@H]3c4ccc(O)cc4CC[C@H]3[C@@H]1CC[C@@H]2OC(=O)CCC(=O)O | -61 | -4 | 57* | 2
S=C(NCCC(c1ccccc1)c1ccccc1)Nc1ccc(Cl)cc1 | 19 | -11 | -23 | 5
O=C(O)CN=C(NS(=O)(=O)c1ccccc1)c1ccccc1 | 10 | -9 | -3 | 1
Cc1ccc(NC(=S)N(CCCN2CCCC2)Cc2cccn2Cc2ccc(Cl)cc2)cc1C | nt | 76* | nt | 5
COCCNC(=O)C(=O)NNS(=O)(=O)c1ccc2ccccc2c1 | nt | 14 | nt | 1
Cc1ccc2oc(=O)n(CCCOc3ccccc3C)c2c1 | nt | 64* | nt | 2
Cc1ccc2nc(NC(=O)c3ccc(Cn4cc(Cl)cn4)o3)sc2c1 | -3 | 7 | -15 | 3
FC(F)(F)c1cccc(NC(=S)N(CCCN2CCCC2)Cc2cccn2Cc2ccc(Cl)cc2)c1 | nt | 95 | nt | 4
COc1ccc(CN2CCN(CCCCOc3ccc(Cl)cc3)CC2)c(OC)c1OC | nt | 10 | nt | 2
COc1ccc(N2CCN(C(=O)NC3CC(=O)N(c4ccc(OC)cc4)C3)CC2)cc1 (centres undefined) | nt | 2 | nt | 2
Cc1ccccc1NC(=O)c1cc2c(C)nc3ccccc3c2o1 | nt | 14 | nt | 1
CC(C)(C)NC(=S)NC(=O)C12CC3CCC(CC(C3)C1)C2 | -29 | 70* | 8 | 5
SMILES | Yeast growth inh | WT yeast gro inh | Yeast life ext | RAM network inh
NC(=O)C1CC(=O)N(c2ccc(OCc3c(Cl)cccc3Cl)cc2)C1 (centres undefined) | nt | 0 | nt | 4
CCOC(=O)C1CCCN(c2c(C(=O)c3ccccc3)cnc3ccccc23)C1 (centres undefined) | nt | 59* | nt | 2
CCOC(=O)CC1COCCN1Cc1cn(C)nc1-c1ccccc1F (centres undefined) | nt | -2 | nt | 3
Cc1noc(C)c1COC(=O)CCN1c2ccccc2Sc2ccccc21 | -24 | 39 | 3 | 10*
Cn1c(=O)c2cn(Cc3ccc(Cl)cc3)cc2n(C)c1=O | -33 | -14 | -4 | 0
COc1cccc(/C=N/N2C(=O)CSC2=S)c1O | 72* | 3 | -4 | 1
Cc1ccccc1Nc1cc(C)c2c(O)cccc2n1 | -43 | 58* | 0 | 1
CC(=O)c1cccc(NS(=O)(=O)c2ccc(N/C=C/C(=O)c3ccc(F)cc3)cc2)c1 | -25 | -3 | 7 | 9.6*
CC(C)(C)[C@H]1C=C(C(=O)N2CCN(Cc3ccc4c(c3)OCO4)CC2)O[C@@H](OCc2ccc(CO)cc2)C1 | nt | 97* | nt | -1
O=C(NN=C1CCCC1)c1ccccc1OCCOc1ccccc1 | nt | 3 | nt | 0
O=C1CCCc2c1cc(C(=O)O)c(=O)n2-c1ccccc1 | nt | 3 | nt | 2
Cc1c2c(c(C)n1C)C(C(=O)NC1CCCCC1)N(Cc1ccccc1)C2=O (centres undefined) | nt | -2 | nt | 6
CCCCCCCCCCCCCCCC(O)C(N)CO (centres undefined) | 100* | 27 | -10 | -1
Clc1ccc(CSc2nnc(-c3ccncc3)o2)c(Cl)c1 | -38 | 76* | -9 | 2
CCOC(=O)/C(=C/c1ccc(OC(=O)c2ccccc2)cc1)C(C)=O | 17 | 6 | 33* | 2
CCOc1ccc(/C=N/OCC(=O)Nc2ccc(OCc3ccccc3)cc2)cc1OC | -26 | 3 | -4 | 11*
COC(=O)c1ccc(C2N=C(c3cccs3)CC(c3ccccc3O)N2)cc1 (centres undefined) | nt | 62* | nt | 1
Nc1n[nH]c(N)c1N=Nc1ccc2c(c1)OCO2 | nt | 28 | nt | 0

From PubChem BioAssay
